# Compound activity from PubChem BioAssay.
# Jurkat NFkB inh – lowers PMA/ionomycin-induced NF-kB signal in Jurkat cells | 330,000 compounds, 0.53% hits | AID 435003 | inhibition, % at 4 µM | PMA/ionomycin-induced NF-kB luciferase reporter, luminescence; in the data active = inhibition above about 50%
# 697 NFkB inh – lowers PMA/ionomycin-induced NF-kB signal in 697 B cells; 330,000 compounds, 0.33% hits; inhibition, % at 4 µM; 697 B-cell NF-kB luciferase reporter, 16 h; AID 435022; in the data active = inhibition above about 35%
# aSyn 5UTR inh – 5' untranslated region of α-synuclein, MLPCN primary screen; 300,000 compounds, 0.82% hits; alpha-synuclein 5'UTR reporter, inhibitor activity; AID 1813; inhibition, % (tested at 7.5 µM); in the data active = inhibition above about 60%;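 note: H4 neuroglioblastoma cells stably carrying SNCA 5'UTR luciferase fusion; 0% = DMSO wells and 100% = positive control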
# VIM-2 inh – inhibitors of Pseudomonas aeruginosa VIM-2 metallo-beta-lactamase; purified VIM-2, nitrocefin hydrolysis, epi-absorbance fluorescence; 290,000 compounds, 0.89% hits; inhibition, % at 5.6 µM; AID 1527;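 active = inhibition above the mean of all tested compounds plus 3 SD, cutoff set per screening run, cut at about 7.5% in these data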;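 note: red hydrolysis product quenches plate fluorescence so inhibitors raise well fluorescence; 0% = enzyme with DMSO and 100% = DMSO without enzyme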
# IMP-1 inh – blocks Pseudomonas aeruginosa IMP-1 metallo-beta-lactamase | AID 1556 | inhibition, % at 5.6 µM | purified IMP-1, nitrocefin hydrolysis, epi-absorbance fluorescence | 290,000 compounds, 0.45% hits;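 active = inhibition above the mean plus 3 SD of all compounds in the same screening run, cut at about 4.5% in these data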;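 note: 0% = IMP-1 with DMSO and 100% = DMSO wells lacking enzyme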
#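 Test system: recombinant IMP-1 enzyme, purified / Medium: HEPES buffer pH 7.1 with ZnSO4 and Brij 35 / Doses: single dose, 5.6 µM / Times: 25 °C, 15 min preincubation, 25 min reaction / Detection: Epi-absorbance via hydrolysed-nitrocefin quenching of white-plate fluorescence, 480/530 nm, EDTA stop / Evaluation: percent inhibition from optical density relative to buffer-blank wells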
# Mdm2 MdmX PPI – human Mdm2/MdmX binding inhibition; inhibition, % at 8 µM; SaOS-2 split-luciferase Mdm2/MdmX complementation, luminescence; O15151+Q00987; AID 485346; 330,000 compounds, 3% hits;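 active = inhibition of at least 50% at 8 µM in the primary screen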
# Target sequence (O15151 whole entry, looked up): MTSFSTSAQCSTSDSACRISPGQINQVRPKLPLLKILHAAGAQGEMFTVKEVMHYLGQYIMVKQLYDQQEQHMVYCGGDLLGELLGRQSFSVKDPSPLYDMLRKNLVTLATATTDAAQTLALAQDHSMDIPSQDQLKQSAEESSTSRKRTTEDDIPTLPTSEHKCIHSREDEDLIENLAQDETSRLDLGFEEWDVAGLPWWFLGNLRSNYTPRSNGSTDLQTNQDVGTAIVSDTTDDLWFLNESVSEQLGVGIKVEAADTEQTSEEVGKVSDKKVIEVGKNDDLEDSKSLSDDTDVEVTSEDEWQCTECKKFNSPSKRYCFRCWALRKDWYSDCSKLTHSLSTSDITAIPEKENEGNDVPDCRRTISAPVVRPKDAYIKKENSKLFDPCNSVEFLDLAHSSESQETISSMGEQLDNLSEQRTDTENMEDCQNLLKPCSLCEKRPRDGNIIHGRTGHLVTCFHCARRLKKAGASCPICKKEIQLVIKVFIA
# Target sequence (Q00987 whole entry, looked up): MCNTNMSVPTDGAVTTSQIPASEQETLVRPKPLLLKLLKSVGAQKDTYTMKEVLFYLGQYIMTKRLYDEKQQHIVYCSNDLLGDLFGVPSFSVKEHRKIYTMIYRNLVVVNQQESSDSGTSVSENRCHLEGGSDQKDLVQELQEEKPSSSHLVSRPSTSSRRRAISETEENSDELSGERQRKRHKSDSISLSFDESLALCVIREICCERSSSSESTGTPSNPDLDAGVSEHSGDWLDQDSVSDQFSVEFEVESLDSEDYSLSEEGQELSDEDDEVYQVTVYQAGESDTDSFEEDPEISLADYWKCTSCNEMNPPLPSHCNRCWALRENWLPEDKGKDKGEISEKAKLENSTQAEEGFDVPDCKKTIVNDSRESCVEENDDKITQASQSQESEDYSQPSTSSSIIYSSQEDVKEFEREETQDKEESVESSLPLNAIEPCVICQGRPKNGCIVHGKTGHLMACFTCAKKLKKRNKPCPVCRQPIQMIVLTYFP
# Jurkat NFkB conf – inhibitors of the PMA/ionomycin-induced NF-kB reporter in Jurkat cells, retest | AID 435020 | inhibition, % at 4 µM | 2,700 compounds, 27% hits | shares compounds with Jurkat NFkB inh | Jurkat NF-kB luciferase, 16 h;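 active = inhibition reaching about 45% at 4 µM in either replicate, limit read from the data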;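 note: plate controls were PMA/ionomycin stimulated DMSO wells for no effect and unstimulated DMSO wells for full effect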
# 697 NFkB conf – lowers PMA/ionomycin-induced NF-kB signal in 697 B cells; shares compounds with 697 NFkB inh; 697 B-cell NF-kB luciferase, 16 h; inhibition, % at 4 µM; 2,000 compounds, 35% hits; AID 449746; in the data active = inhibition mostly above about 28%, no sharp cut-off; inactive = mostly below about 22%
# Mdm2-MdmX conf – confirmation of human Mdm2/MdmX interaction inhibitors | 10,000 compounds, 55% hits | AID 489028 | shares compounds with Mdm2 MdmX PPI | inhibition, % at 8 µM | Mdm2-MdmX binding, luminescent assay; in the data active = inhibition above about 40%
# FLuc counter – inhibits full-length luciferase, flagging false Mdm2/MdmX hits. shares compounds with Mdm2 MdmX PPI. SaOS-2 full-length luciferase counterscreen, luminescence. inhibition, % at 8 µM. 6,200 compounds, 77% hits;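 active = mean inhibition at 8 µM reaching about 37%, which flags the compound as non-specific, limit read from the data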;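 note: p53-null SaOS-2 cells with luciferase driven by a doxycycline-inducible promoter; compound on cells about two nights before reading with doxycycline added after day one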
# Starred values were filed as active, the others as inactive; ? = inconclusive; . = not tested or not shown. Sampled rows, rich in hits. Any-hit rate of the full collection: about 4.7%.
SMILES,Jurkat NFkB inh,697 NFkB inh,aSyn 5UTR inh,VIM-2 inh,IMP-1 inh,Mdm2 MdmX PPI,Jurkat NFkB conf,Mdm2-MdmX conf,FLuc counter,others
Cc1ccc(C(=O)O/N=C(\N)Cc2cccs2)c(Cl)c1,-153.4,-253.2,-73.1,-1.3,-1.4,100.4*,-82.3,23.9,.,697 NFkB conf=-282.3
CCOC(=O)N1CCN(C(=O)c2ccc3c(c2)N(C)C(=O)/C(=C\c2ccc(OCC)c(OC)c2)S3)CC1,12.2,-63.7,15.7,-1.1,-3.9,32.7,.,.,.,
Cc1nn(C(C)(C)C)c(C)c1/C=N/OC(=O)Nc1ccc(Cl)cc1,74.9*,52.1*,94.2*,-3.1,-3.6,95.5*,95.1*,93.5*,56.5*,697 NFkB conf=62.9*
Cc1cccc(NC(=O)c2nc[nH]c2C(=O)N2CCN(C(=O)OC(C)(C)C)CC2)c1,-5.3,8.3,.,.,.,26.3,.,.,.,
CCOC(=O)C1=C(c2ccccc2)O/C(=C(/C#N)C(F)(F)F)S1,74.7*,-229.7,-63.5,1.6,1.9,100.7*,54.0*,99.0*,-0.3,
FC(F)(F)c1cc(-c2ccco2)nc(-n2cnc3ccccc32)n1,-8.2,-4.7,-26.7,-2.6,-3.4,30.3,.,.,.,
O=c1c2sc(-c3ccccc3)cc2nc2n1CCCCC2,-166.2,-208.8,12.0,0.8,-0.8,-198.6,-123.3,.,.,
CCc1ccc(-n2nc3cc(C)c(N)cc3n2)cc1,-167.1,-218.1,41.2,4.4,-1.1,-94.9,-32.7,.,.,
Cc1c(C)c2cccnc2c2ncccc12,78.3*,-65.0,.,.,.,84.5*,83.7*,86.7*,17.2,
Cc1cc(C)nc(S/C=C/C(=O)c2ccc(F)cc2)n1,69.5*,-155.4,-40.0,-1.2,-2.7,100.9*,-1.2,-2.1,.,
COc1ccc(C2c3ccc4ccccc4c3Oc3ncn(CCCN(C)C)c(=N)c32)cc1 (configuration not stated),52.2*,8.9,89.8*,1.2,0.2,100.3*,22.4,100.2*,51.2*,
COc1ccc(-c2csc(Nc3ccccn3)n2)cc1OC,-178.2,-265.3,-169.5,-1.4,-1.9,-179.1,-101.8,.,.,697 NFkB conf=-92.9
Cc1ccc(-c2nnc(/C=C/c3ccccc3)o2)cc1,-188.2,-311.8,-136.3,-2.6,-3.9,-102.7,-149.2,.,.,697 NFkB conf=-253.1
N#Cc1nc(Nc2cccc(Cl)c2)c2ncn(C3CCCC3)c2n1,-256.6,-259.5,.,.,.,30.9,-58.8,.,.,697 NFkB conf=-358.2
CCOc1ccc(OCC)c(NC(=O)CN2CCN(c3cccc(C)c3)C(C)C2)c1 (configuration not stated),58.0*,-20.1,-55.3,-0.7,-1.4,53.0*,19.4,64.2*,46.4*,
C=CS(=O)(=O)c1ccc(Oc2ccc(S(=O)(=O)C=C)cc2)cc1,77.7*,2.6,-108.2,-3.9,-1.6,99.7*,90.5*,99.7*,0.7,
COC(=O)/C(=C1/Oc2cc(C)oc(=O)c2S1)C(F)(F)F,69.2*,-324.5,-55.0,1.1,-1.3,100.2*,10.8,99.8*,51.0*,697 NFkB conf=-197.5
CCOC(=O)c1ccc(-c2c(-c3cc(OC)c(OC)c(OC)c3)noc2C)cc1F,56.7*,-38.0,?,-1.7,-5.3,62.2*,36.5,52.2*,88.6*,
CCOc1ccc(N(CC(=O)Nc2ccccc2C)S(=O)(=O)c2c(C)noc2C)cc1,58.4*,-62.0,?,-2.4,-6.1,55.6*,45.8*,57.4*,57.4*,
COc1ccc(-n2nc3cc(C)c(N)c(Br)c3n2)cc1,-199.1,-163.5,-89.3,0.0,-1.3,-181.0,-111.8,.,.,
COc1cc(CC(=O)OCC(=O)c2ccc3c(c2)OCCO3)cc(OC)c1OC,60.7*,0.7,100.5*,-2.9,-2.6,66.3*,37.8,53.8*,101.1*,
O=C(NCc1ccccc1)C(c1cccnc1)N(C(=O)c1ccccn1)c1ccc(F)cc1 (configuration not stated),-3.6,6.6,8.2,-2.0,-4.0,-33.8,.,.,.,
O=C(COc1ccc(Oc2ccccc2)cc1)NCc1cn2ccccc2n1,63.3*,4.2,62.4*,-1.6,-3.0,56.0*,23.4,56.6*,73.0*,
O=C(c1ccccc1)c1ccc(N2CCN(C(=O)c3cccc(F)c3F)CC2)c(F)c1,12.1,-11.3,3.6,-1.9,-1.0,17.4,.,.,.,
CCO[C@@H]1OC(C(=O)NCc2nc3ccccc3[nH]2)=C[C@H](C(C)(C)C)[C@H]1CCCO,72.5*,-62.9,85.2*,.,.,54.4*,54.6*,49.6*,94.6*,
SMILES,Jurkat NFkB inh,697 NFkB inh,aSyn 5UTR inh,VIM-2 inh,IMP-1 inh,Mdm2 MdmX PPI,Jurkat NFkB conf,Mdm2-MdmX conf,FLuc counter,others
COc1ccc(OCc2cccc(C(=O)O)c2)cc1,87.6*,80.4*,127.6*,.,.,85.3*,88.0*,81.4*,50.5*,697 NFkB conf=70.8*
O=C(c1cc([N+](=O)[O-])ccc1N1CCOCC1)N1CCN(c2ccccc2)CC1,73.7*,-53.6,91.4*,-0.9,-2.6,57.9*,33.1,77.2*,95.4*,
COC(=O)CCC(=O)NC(=S)Nc1sc(C)c(C)c1C(N)=O,65.0*,-40.9,89.5*,-2.8,-3.5,61.0*,50.0*,57.9*,91.5*,
COC(=O)c1cn(NC(=O)c2cc([N+](=O)[O-])ccc2F)c(=O)c2ccccc12,96.8*,-103.3,2.7,-2.5,-3.0,83.1*,90.3*,75.9*,53.7*,
C#Cc1ccc([C@@H]2C=C(C(=O)N3CCN(Cc4ccccc4)CC3)O[C@H](OCCCCO)C2)cc1,80.1*,-17.6,98.8*,-2.0,-0.9,56.7*,42.8,77.2*,36.8*,
CN(C)c1ccc(/C=N/n2ncc3ccccc32)cc1,-173.8,-159.4,-290.0,1.5,1.4,-174.0,-65.1,.,.,
NC(=O)COC(=O)c1ccc(-c2ccc(O)cc2)cc1,-1.7,7.3,-13.0,0.2,-3.1,22.0,.,.,.,
CC1=C(C)/C(=N\OS(=O)(=O)c2ccccc2)C=CC1=O,54.7*,-69.5,-79.9,-2.1,-0.1,94.8*,18.0,83.6*,52.5*,
O=C1c2cccc3c([N+](=O)[O-])ccc(c23)C(=O)N1Cc1cccnc1,.,.,-5.3,6.9,1.5,.,.,.,.,
O=[N+]([O-])c1c(Nc2ccccc2O)ccc2nonc12,-4.1,13.5,-52.6,0.4,-3.4,5.5,.,.,.,
